The values below come from ChEMBL document CHEMBL1138430, “Novel tetrahydroisoquinolines are histamine H3 antagonists and serotonin reuptake inhibitors” (Bioorg Med Chem Lett, 2007).

Series [1] deals with D(1A) dopamine receptor (Homo sapiens) (UniProt P21728). As to the kind of experiment: Binding affinity at dopamine D1 receptor at 1 uM.
The target in series [2] is Sodium-dependent dopamine transporter (Homo sapiens, UniProt Q01959). Description: Inhibition of [3H]WIN-uptake in human DAT expressed in CHO cells. Type of series: cell-based. In short, it runs like this: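 Human DAT expressed in CHO cells; membranes were incubated on ice for 2 h with 10.9 nM [3H]-WIN 35,428, then harvested by rapid filtration. Nonspecific binding was defined with GBR-12909. Ki values are means of at least three experiments run in triplicate, with SEM.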
Sodium-dependent dopamine transporter, sequence (Q01959 whole entry): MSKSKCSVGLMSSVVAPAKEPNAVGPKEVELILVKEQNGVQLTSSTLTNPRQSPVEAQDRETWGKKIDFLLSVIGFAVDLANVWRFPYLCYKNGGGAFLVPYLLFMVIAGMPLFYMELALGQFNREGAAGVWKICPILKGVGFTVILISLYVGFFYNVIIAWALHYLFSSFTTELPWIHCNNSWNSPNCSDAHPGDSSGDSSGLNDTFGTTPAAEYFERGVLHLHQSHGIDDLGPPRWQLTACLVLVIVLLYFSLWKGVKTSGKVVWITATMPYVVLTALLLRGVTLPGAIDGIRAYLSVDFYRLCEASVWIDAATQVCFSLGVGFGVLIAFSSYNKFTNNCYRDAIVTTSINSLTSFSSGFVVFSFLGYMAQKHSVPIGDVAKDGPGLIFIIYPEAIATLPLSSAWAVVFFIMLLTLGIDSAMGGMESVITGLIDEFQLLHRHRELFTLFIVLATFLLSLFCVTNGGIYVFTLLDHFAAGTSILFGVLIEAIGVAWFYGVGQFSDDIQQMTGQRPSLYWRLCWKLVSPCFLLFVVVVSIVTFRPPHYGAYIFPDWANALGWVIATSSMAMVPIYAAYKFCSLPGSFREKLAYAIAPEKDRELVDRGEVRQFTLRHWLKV

Series [3] addresses Mu-type opioid receptor (Homo sapiens) (UniProt P35372). As to the kind of experiment: Binding affinity at MOP receptor at 1 uM.
A short description of series [4]: Plasma clearance in po and iv dosed rat. Type of series: ADME, organism-based.
A short description of series [5]: Cmax in rat brain at 10 mg/kg, po. The format is ADME, organism-based. On the set-up: dose 10 mg/kg, route oral.
Series [6] has as its system Rattus norvegicus. As to the kind of experiment: Ex vivo receptor occupancy at histamine H3 receptor in rat at 0.3 mg/kg, sc. The format is functional. As to conditions: route subcutaneous. In short, it runs like this:
(§1)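 Ex vivo receptor occupancy was measured in rat brain at SERT and at the H3 receptor after a single subcutaneous dose. Brain drug concentrations were determined alongside occupancy.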

The subject of series [7] is Voltage-gated calcium channel. As to the kind of experiment: Binding affinity for calcium channel at 1 uM. Type of series: protein-complex assay. The conditions noted are these: human.
The nature of series [8]: Volume of distribution at steady state in po and iv dosed rat. The format is ADME, organism-based. As to conditions: in vivo, read-out: Vdss.
Series [9] deals with D(2) dopamine receptor (Homo sapiens) (UniProt P14416). As to the kind of experiment: Binding affinity at dopamine D2 receptor at 1 uM.
D(2) dopamine receptor (Homo sapiens), sequence (P14416 whole entry): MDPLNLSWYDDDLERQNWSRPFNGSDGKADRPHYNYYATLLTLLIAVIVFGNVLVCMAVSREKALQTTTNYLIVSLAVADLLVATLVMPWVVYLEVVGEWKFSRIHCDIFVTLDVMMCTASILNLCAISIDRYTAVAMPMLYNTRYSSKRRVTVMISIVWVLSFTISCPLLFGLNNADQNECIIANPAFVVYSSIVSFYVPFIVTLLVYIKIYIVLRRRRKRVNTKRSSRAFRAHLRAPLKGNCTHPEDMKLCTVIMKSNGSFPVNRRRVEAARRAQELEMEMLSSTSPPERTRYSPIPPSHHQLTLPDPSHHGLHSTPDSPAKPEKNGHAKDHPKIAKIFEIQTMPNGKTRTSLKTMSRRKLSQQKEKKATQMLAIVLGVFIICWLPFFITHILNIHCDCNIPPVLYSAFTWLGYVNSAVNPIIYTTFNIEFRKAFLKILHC
Series [10] concerns Voltage-gated potassium channel. As to the kind of experiment: Binding affinity for potassium channel at 1 uM. As to conditions: human. The format is protein assay.
Series [11] concerns the target T1, Cholecystokinin receptor type A (Homo sapiens) (UniProt P32238).
T1 sequence (whole entry): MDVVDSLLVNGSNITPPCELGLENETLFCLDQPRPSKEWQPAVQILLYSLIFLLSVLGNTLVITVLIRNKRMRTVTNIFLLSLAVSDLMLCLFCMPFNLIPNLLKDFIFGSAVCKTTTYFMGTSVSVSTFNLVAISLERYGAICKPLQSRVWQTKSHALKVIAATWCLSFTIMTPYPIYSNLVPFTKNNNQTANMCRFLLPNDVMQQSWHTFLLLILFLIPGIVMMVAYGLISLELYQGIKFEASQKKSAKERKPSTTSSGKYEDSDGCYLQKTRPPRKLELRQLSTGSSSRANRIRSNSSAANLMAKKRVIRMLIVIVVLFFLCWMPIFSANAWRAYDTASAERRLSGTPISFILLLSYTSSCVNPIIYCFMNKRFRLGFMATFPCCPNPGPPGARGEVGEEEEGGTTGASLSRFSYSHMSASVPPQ
As to the kind of experiment: Binding affinity at CCKA receptor at 1 uM.

In a further series the test system is Brain. Description: Drug level in rat brain at 0.3 mg/kg, sc. The conditions noted are these: in vivo, read-out: Drug uptake. Further details: dose 0.3 mg/kg, route subcutaneous. The format is ADME, organism-based.
Series [12] can be described thus: Bioavailability in po dosed rat. Type of series: ADME, organism-based. As to conditions: in vivo.
For series [13], the target named is Sodium-dependent noradrenaline transporter (Homo sapiens, UniProt P23975). Description: Inhibition of [3H]nisoxetine uptake in human NET expressed in MDCK cells. Type of series: cell-based.
Sodium-dependent noradrenaline transporter, sequence (P23975 whole entry): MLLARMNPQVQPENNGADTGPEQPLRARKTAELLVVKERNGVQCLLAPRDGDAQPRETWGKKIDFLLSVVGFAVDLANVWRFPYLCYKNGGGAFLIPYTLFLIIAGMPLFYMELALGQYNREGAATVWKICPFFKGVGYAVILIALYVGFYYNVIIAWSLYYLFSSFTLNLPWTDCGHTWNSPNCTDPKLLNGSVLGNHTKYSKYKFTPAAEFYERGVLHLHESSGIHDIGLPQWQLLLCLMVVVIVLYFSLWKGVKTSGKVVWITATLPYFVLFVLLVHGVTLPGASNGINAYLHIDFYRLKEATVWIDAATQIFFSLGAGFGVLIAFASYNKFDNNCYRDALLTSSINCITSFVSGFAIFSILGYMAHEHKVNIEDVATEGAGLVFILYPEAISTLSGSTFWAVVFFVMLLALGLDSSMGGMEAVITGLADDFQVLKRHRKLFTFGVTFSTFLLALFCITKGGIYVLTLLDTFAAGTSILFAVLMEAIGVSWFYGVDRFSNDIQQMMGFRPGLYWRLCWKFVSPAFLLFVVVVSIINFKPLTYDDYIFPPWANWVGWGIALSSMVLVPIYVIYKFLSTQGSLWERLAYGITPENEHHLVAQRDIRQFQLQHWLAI
Series [14] concerns the target T2, Alpha-1A adrenergic receptor (Homo sapiens) (UniProt P35348).
T2 sequence (whole entry): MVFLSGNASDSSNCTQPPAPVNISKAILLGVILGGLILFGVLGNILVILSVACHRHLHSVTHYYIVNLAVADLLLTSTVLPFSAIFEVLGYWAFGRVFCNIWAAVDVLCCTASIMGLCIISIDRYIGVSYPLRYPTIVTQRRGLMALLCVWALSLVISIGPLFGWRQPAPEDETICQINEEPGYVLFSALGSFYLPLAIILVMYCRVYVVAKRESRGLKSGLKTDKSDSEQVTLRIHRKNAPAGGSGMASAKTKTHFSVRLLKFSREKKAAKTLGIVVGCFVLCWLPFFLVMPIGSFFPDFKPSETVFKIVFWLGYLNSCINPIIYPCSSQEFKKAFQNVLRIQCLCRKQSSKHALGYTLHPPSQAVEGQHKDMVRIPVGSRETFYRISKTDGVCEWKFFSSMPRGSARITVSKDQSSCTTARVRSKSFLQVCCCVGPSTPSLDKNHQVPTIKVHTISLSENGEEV
As to the kind of experiment: Binding affinity at adrenergic alpha-1 receptor at 1 uM.

Series [15] in a line: Half life in po and iv dosed rat. The format is ADME, organism-based. The conditions noted are these: in vivo.
For another series, the species on record is Homo sapiens. As to the kind of experiment: Binding affinity for sodium channel at 1 uM.
Series [16] concerns Rattus norvegicus. As to the kind of experiment: Ex vivo receptor occupancy at SERT in rat at 0.3 mg/kg, sc. The format is functional. The conditions noted are these: route subcutaneous. In short, it runs like this:
as §1

Series [17] has as its target 5-hydroxytryptamine receptor 7 (Homo sapiens) (UniProt P34969). As to the kind of experiment: Binding affinity at 5HT7 receptor at 1 uM.
For series [18], the target named is T3, Histamine H3 receptor (Homo sapiens, UniProt Q9Y5N1). As to the kind of experiment: Binding affinity at human histamine H3 receptor.
T3 sequence (Q9Y5N1 whole entry): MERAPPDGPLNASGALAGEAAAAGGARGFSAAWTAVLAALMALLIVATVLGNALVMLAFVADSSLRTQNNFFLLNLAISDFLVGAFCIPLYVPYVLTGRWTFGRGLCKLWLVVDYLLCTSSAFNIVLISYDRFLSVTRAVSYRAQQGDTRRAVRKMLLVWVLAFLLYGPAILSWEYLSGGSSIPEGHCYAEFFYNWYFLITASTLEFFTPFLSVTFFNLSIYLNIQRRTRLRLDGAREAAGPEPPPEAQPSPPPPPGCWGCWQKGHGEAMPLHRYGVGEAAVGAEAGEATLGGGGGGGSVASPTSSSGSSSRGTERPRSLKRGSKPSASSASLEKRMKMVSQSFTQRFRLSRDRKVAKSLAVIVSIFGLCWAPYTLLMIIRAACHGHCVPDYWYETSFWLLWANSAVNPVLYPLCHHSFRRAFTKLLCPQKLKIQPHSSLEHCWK
The target in series [19] is T3, Histamine H3 receptor. Description: Antagonist activity at human histamine H3 receptor. The format is functional. The conditions noted are these: read-out: pA2 (converted).

Calls of active or inactive are those of the source. The rule behind the calls is not given here.

D(1A) dopamine receptor (Homo sapiens), sequence (P21728 whole entry): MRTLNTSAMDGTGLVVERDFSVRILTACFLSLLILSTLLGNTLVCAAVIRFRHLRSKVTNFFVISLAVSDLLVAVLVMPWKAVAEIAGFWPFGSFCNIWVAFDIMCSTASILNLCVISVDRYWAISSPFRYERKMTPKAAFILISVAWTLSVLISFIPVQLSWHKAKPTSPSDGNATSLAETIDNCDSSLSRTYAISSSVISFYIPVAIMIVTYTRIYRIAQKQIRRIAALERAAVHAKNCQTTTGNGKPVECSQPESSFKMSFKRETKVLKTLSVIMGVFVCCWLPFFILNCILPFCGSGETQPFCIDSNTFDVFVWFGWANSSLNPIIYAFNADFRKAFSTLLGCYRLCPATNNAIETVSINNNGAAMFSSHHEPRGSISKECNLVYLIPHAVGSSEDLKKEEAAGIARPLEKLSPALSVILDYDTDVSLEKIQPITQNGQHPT
5-hydroxytryptamine receptor 7 (Homo sapiens), sequence (P34969 whole entry): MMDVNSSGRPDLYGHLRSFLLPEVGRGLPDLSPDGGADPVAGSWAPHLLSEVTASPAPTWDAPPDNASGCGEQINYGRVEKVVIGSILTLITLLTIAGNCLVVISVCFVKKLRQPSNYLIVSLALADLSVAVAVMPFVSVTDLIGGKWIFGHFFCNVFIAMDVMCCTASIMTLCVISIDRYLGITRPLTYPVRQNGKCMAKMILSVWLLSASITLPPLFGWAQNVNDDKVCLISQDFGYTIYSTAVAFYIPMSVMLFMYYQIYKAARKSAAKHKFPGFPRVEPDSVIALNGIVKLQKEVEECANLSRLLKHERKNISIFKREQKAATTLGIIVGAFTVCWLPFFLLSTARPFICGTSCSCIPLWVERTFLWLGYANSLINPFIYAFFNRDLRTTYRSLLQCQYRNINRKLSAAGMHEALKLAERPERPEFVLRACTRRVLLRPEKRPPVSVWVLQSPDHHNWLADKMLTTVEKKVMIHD
Mu-type opioid receptor (Homo sapiens), sequence (P35372 whole entry): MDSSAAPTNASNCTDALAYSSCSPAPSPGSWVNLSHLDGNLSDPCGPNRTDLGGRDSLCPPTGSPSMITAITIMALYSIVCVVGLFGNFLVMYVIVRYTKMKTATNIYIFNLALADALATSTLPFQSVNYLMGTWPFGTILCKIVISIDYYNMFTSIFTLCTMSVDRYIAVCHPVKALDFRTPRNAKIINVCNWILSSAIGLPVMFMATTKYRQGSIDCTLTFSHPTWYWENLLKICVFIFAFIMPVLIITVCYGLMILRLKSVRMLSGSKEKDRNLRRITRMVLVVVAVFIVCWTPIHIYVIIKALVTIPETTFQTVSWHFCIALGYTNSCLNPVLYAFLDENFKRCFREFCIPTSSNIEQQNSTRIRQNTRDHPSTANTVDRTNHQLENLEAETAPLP

The term Ki denotes a measure of affinity in units of concentration, obtained from inhibition or displacement. High values mean weaker binding, low ones tighter binding. As a reminder, the Cmax is the maximum level reached in the sampled fluid or tissue. One may read the bioavailability as dose-corrected exposure relative to a reference, in per cent. A higher bioavailability goes with much systemic uptake. The term half-life denotes how long it takes for the measured level to halve. Regarding `CSc1ccc(C2CN(C)Cc3cc(OCCCN4CCOCC4)ccc32)cc1` (racemic), the outcome (in [1]; in series [3]; in series [9]; in [11]; in [14]; in the series filed under Homo sapiens) was inactive. For the same compound, the result in series [17] was inactive. Further, the Ki in [2] stood at 29 nM; in series [13] it was 106 nM. The clearance in [4] amounted to 14 mL/min/kg. For the same compound, the Cmax in series [5] is 9600 nM. Further, the Activity in the series with Rattus norvegicus [6] was 100%; in [7], “Not Active”; in series [10], “Not Active”; in the series on Rattus norvegicus [16], 100%. In series [8], the Vd came out at 5.1 L/kg. For the same compound, the concentration with Brain amounted to 670 nM. Besides, the bioavailability in series [12] was found to be 38%. This compound also showed a half-life in series [15] of 6.6 h.

Regarding `CSc1ccc(C2CN(C)Cc3cc(OCCCN4CCC(F)CC4)ccc32)cc1` (racemic), the outcome (in series [1]; in series [3]; in series [9]; in [11]; in series [14]; in the series filed under Homo sapiens) was inactive. Besides, the outcome in series [17] was inactive.

Consider `COc1ccc([C@@H]2CN(C)Cc3cc(OCCCN4CCOC[C@@H]4C)ccc32)cc1`, for which the outcome (in series [1]; in series [3]; in series [9]; in [11]; in series [14]; in the series listed under Homo sapiens) was inactive. In addition, the result in [17] was inactive. Moreover, the figures for the Ki (in series [2]; on Histamine H3 receptor [18]; in [13]) were 102 nM, 5.6 nM and 121 nM, respectively. For the same compound, the clearance in series [4] was 18.1 mL/min/kg. Further, the Activity with Rattus norvegicus [6] is listed as 100%; in series [7] it was “Not Active”; in series [10], “Not Active”; in the series on Rattus norvegicus [16], 100%. The Vd in [8] is 6.8 L/kg. The concentration with Brain came to 880 nM. In series [12], this compound showed a bioavailability of 5%. Also, the Kb on Histamine H3 receptor [19] is 0.891 nM. Moreover, the half-life in series [15] is 9 h.
